Assays:
Pseudomonas aeruginosa [1] = test: Bactericidal activity against Pseudomonas aeruginosa ATCC 27853 incubated for 24 hrs followed by replating on agar plate and measured after overnight incubation; format: functional; details: ATCC 27853, 24 h, read-out: MBC>99.9
Procedure, shortened: (§1)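 Mid-log bacteria diluted in MHB to (0.5–1) × 10^5 CFU/mL and mixed 1:1 with peptide serially diluted in 0.2% BSA. After 24 h at 37 °C, 50 μL of each mixture was plated on agar and incubated overnight. MBC taken as the lowest concentration killing >99.9% of cells. At least three independent experiments, each with three technical replicates.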

Staphylococcus aureus [2] = test: Antibacterial activity against Staphylococcus aureus ATCC 29213 measured after 24 hrs; format: functional; details: ATCC 29213, 24 h
Procedure, shortened: (§2)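 Broth microdilution modified from NCCLS. Mid-log bacteria at (0.5–1) × 10^5 CFU mL−1 in MHB, mixed with peptides serially diluted in 0.2% BSA. Incubated 24 h at 37 °C, read at A492. MIC taken as lowest concentration giving 95% growth inhibition. At least three independent experiments, each with three technical replicates.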

Staphylococcus aureus [3] = test: Antibacterial activity against Staphylococcus aureus ATCC 29213 measured after 18 to 24 hrs in presence of FeCl3; format: functional
Escherichia coli [4] = test: Antibacterial activity against Escherichia coli K99 measured after 24 hrs; format: functional; details: K99, 24 h
Procedure, shortened: (§3)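 Broth microdilution adapted from NCCLS. Mid-log bacteria were diluted in MHB to a final (0.5–1) × 10^5 CFU mL−1. Peptides were serially diluted in 0.2% BSA and mixed with an equal volume of cells. After 24 h at 37 °C, MIC was read at A492 as the lowest concentration inhibiting 95% of growth. At least three independent experiments, each with three technical replicates.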

Staphylococcus aureus [5] = test: Antibacterial activity against Staphylococcus aureus ATCC 25923 measured after 24 hrs; format: functional; details: ATCC 25923, 24 h; procedure, shortened: as §2
Escherichia coli [6] = test: Antibacterial activity against Escherichia coli ATCC 25922 measured after 18 to 24 hrs in presence of NaCl; format: functional
Escherichia coli [7] = test: Antibacterial activity against Escherichia coli 078 measured after 24 hrs; format: functional; details: Escherichia coli, 078, 24 h; procedure, shortened: as §3
[8] = tested on: Staphylococcus epidermidis; test: Antibacterial activity against Staphylococcus epidermidis ATCC 12228 measured after 24 hrs; format: functional; details: ATCC 12228, 24 h; procedure, shortened: as §3
[9] = Therapeutic index, ratio of MHC10 for hemolytic activity in human RBC to MIC95 against methicillin-resistant Staphylococcus aureus ATCC 43300; format: toxicity; details: human red blood cells (erythrocytes), read-out: TI
Procedure, shortened: (§4)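 Therapeutic index = MHC divided by MIC. MHC is the lowest concentration giving >10% lysis of human RBC (1 h, 37 °C, 1-128 µM, A576). MIC is 95% growth inhibition by broth microdilution: bacteria in MHB 24 h at 37 °C; Candida in MOPS-buffered RPMI 1640 at (0.5–1) × 10^3 CFU mL−1, 48 h at 28 °C.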

[10] = Therapeutic index, ratio of MHC10 for hemolytic activity in human RBC to MIC95 against Candida tropicalis cgmcc2.1975; format: toxicity; details: human red blood cells (erythrocytes), read-out: TI; procedure, shortened: as §4
Escherichia coli [11] = test: Antibacterial activity against Escherichia coli ATCC 25922 measured after 18 to 24 hrs in presence of FeCl3; format: functional
[12] = Bactericidal activity against Salmonella pullorum ATCC 7913 incubated for 24 hrs followed by replating on agar plate and measured after overnight incubation; format: functional, Salmonella enterica subsp. enterica serovar Pullorum; details: Salmonella enterica, ATCC 7913, 24 h; read-out: MBC>99.9; procedure, shortened: as §1
Candida albicans [13] = test: Antifungal activity against Candida albicans cgmcc2.2086 measured after 48 hrs in presence of KCl by broth microdilution method; format: functional; details: cgmcc2.2086, 48 h
Candida albicans [14] = test: Antifungal activity against Candida albicans cgmcc2.2086 measured after 48 hrs in presence of NH4Cl by broth microdilution method; format: functional; details: cgmcc2.2086, 48 h
[15] = Therapeutic index, ratio of MHC10 for hemolytic activity in human RBC to MIC95 against Staphylococcus aureus ATCC 29213; format: toxicity; details: human red blood cells (erythrocytes), read-out: TI; procedure, shortened: as §4
Candida albicans [16] = test: Antifungal activity against Candida albicans cgmcc2.2086 measured after 48 hrs in presence of MgCl by broth microdilution method; format: functional; details: cgmcc2.2086, 48 h
Staphylococcus aureus [17] = test: Antibacterial activity against Staphylococcus aureus ATCC 29213 measured after 18 to 24 hrs in presence of CaCl2; format: functional
[18] = tested on: Staphylococcus epidermidis; test: Bactericidal activity against Staphylococcus epidermidis ATCC 12228 incubated for 24 hrs followed by replating on agar plate and measured after overnight incubation; format: functional; details: ATCC 12228, 24 h, read-out: MBC>99.9; procedure, shortened: as §1
Pseudomonas aeruginosa [19] = test: Antibacterial activity against Pseudomonas aeruginosa ATCC 27853 measured after 24 hrs; format: functional; details: ATCC 27853, 24 h; procedure, shortened: as §3
Staphylococcus aureus [20] = test: Bactericidal activity against methicillin-resistant Staphylococcus aureus ATCC 43300 incubated for 24 hrs followed by replating on agar plate and measured after overnight incubation; format: functional; details: ATCC 43300, 24 h, read-out: MBC>99.9
Procedure, shortened: (§5)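 After the 24 h, 37 °C MHB microdilution MIC assay, 50 μL from each well was plated on agar and incubated overnight. MBC taken as lowest peptide concentration killing >99.9% of cells. At least three independent experiments, each with three technical replicates.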

[21] = Therapeutic index, ratio of MHC10 for hemolytic activity in human RBC to MIC95 against Staphylococcus aureus ATCC 25923; format: toxicity; details: human red blood cells (erythrocytes), read-out: TI; procedure, shortened: as §4
[22] = Therapeutic index, ratio of MHC10 for hemolytic activity in human RBC to MIC95 against Candida parapsilosis cgmcc2.3989; format: toxicity; details: human red blood cells (erythrocytes), read-out: TI; procedure, shortened: as §4
Salmonella typhimurium = test: Antibacterial activity against Salmonella typhimurium ATCC 14028 measured after 24 hrs; format: functional, Salmonella enterica subsp. enterica serovar Typhimurium; details: Salmonella enterica, ATCC 14028, 24 h; procedure, shortened: as §3
Escherichia coli [23] = test: Antibacterial activity against Escherichia coli ATCC 25922 measured after 18 to 24 hrs in presence of CaCl2; format: functional
Candida albicans [24] = test: Antifungal activity against Candida albicans cgmcc2.2086 measured after 48 hrs by broth microdilution method; format: functional; details: cgmcc2.2086, 48 h
Procedure, shortened: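 Modified CLSI M27-A2 microdilution. Yeast colonies were diluted in MOPS-buffered RPMI 1640 to a final (0.5–1) × 10^3 CFU mL−1 and mixed with an equal volume of peptide serially diluted in 0.2% BSA. After 48 h at 28 °C, MIC was read at A492 as the lowest concentration inhibiting 95% of growth. At least three independent experiments, each with three technical replicates.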

Escherichia coli [25] = test: Antibacterial activity against Escherichia coli ATCC 25922 measured after 18 to 24 hrs in presence of MgCl2; format: functional
Escherichia coli [26] = test: Antibacterial activity against Escherichia coli ATCC 25922 measured after 24 hrs; format: functional; details: ATCC 25922, 24 h; procedure, shortened: as §3
Candida albicans [27] = test: Antifungal activity against Candida albicans cgmcc2.2086 measured after 48 hrs in presence of FeCl by broth microdilution method; format: functional; details: cgmcc2.2086, 48 h
Staphylococcus aureus [28] = test: Antibacterial activity against Staphylococcus aureus ATCC 29213 measured after 18 to 24 hrs in presence of NaCl; format: functional
Escherichia coli [29] = test: Antibacterial activity against Escherichia coli UB1005 measured after 24 hrs; format: functional; details: UB1005, 24 h; procedure, shortened: as §3
Staphylococcus aureus [30] = test: Bactericidal activity against Staphylococcus aureus ATCC 25923 incubated for 24 hrs followed by replating on agar plate and measured after overnight incubation; format: functional; details: ATCC 25923, 24 h, read-out: MBC>99.9; procedure, shortened: as §5

Substance	MBC (Pseudomonas aeruginosa [1]) [µM]	MIC95 (Staphylococcus aureus [2]) [µM]	MIC95 (Staphylococcus aureus [3]) [µM]	MIC95 (Escherichia coli [4]) [µM]	MIC95 (Staphylococcus aureus [5]) [µM]	MIC95 (Escherichia coli [6]) [µM]	MIC95 (Escherichia coli [7]) [µM]	MIC95 [8] [µM]	selectivity ratio [9]	selectivity ratio [10]	MIC95 (Escherichia coli [11]) [µM]	MBC [12] [µM]	MIC95 (Candida albicans [13]) [µM]	MIC95 (Candida albicans [14]) [µM]	selectivity ratio [15]	MIC95 (Candida albicans [16]) [µM]	MIC95 (Staphylococcus aureus [17]) [µM]	MBC [18] [µM]	MIC95 (Pseudomonas aeruginosa [19]) [µM]	MBC (Staphylococcus aureus [20]) [µM]	further results
H-AARIILRARFR-NH2	32	4	4	2	4	32	4	2	90.5	25.4	4	8	16	16	90.5	32	16	4	16	4	selectivity ratio [21]: 90.5; selectivity ratio [22]: 25.4; MIC95 (Salmonella typhimurium): 4 µM; MIC95 (Escherichia coli [23]): 32 µM; MIC95 (Candida albicans [24]): 16 µM; MIC95 (Escherichia coli [25]): 16 µM; MIC95 (Escherichia coli [26]): 4 µM; MIC95 (Candida albicans [27]): 16 µM; MIC95 (Staphylococcus aureus [28]): > 128 µM; MIC95 (Escherichia coli [29]): 2 µM; MBC (Staphylococcus aureus [30]): 8 µM
H-AARIILRLRFR-NH2	32	2	4	2	2	64	4	2	128	50.8	8	8	8	8	128	8	4	4	8	4	selectivity ratio [21]: 128; selectivity ratio [22]: 50.8; MIC95 (Salmonella typhimurium): 4 µM; MIC95 (Escherichia coli [23]): 32 µM; MIC95 (Candida albicans [24]): 8 µM; MIC95 (Escherichia coli [25]): 16 µM; MIC95 (Escherichia coli [26]): 4 µM; MIC95 (Candida albicans [27]): 8 µM; MIC95 (Staphylococcus aureus [28]): 16 µM; MIC95 (Escherichia coli [29]): 4 µM; MBC (Staphylococcus aureus [30]): 4 µM
H-AARIILRIRFR-NH2	32	2	2	4	2	8	2	2	64	25.4	4	4	8	8	64	16	16	4	16	4	selectivity ratio [21]: 64; selectivity ratio [22]: 25.4; MIC95 (Salmonella typhimurium): 2 µM; MIC95 (Escherichia coli [23]): 32 µM; MIC95 (Candida albicans [24]): 8 µM; MIC95 (Escherichia coli [25]): 16 µM; MIC95 (Escherichia coli [26]): 4 µM; MIC95 (Candida albicans [27]): 8 µM; MIC95 (Staphylococcus aureus [28]): 8 µM; MIC95 (Escherichia coli [29]): 4 µM; MBC (Staphylococcus aureus [30]): 4 µM
H-AARIILRGRFR-NH2	32	8	8	2	16	64	4	8	26.9	5.04	4	8	128	> 128	26.9	> 128	64	16	16	8	selectivity ratio [21]: 26.9; selectivity ratio [22]: 5.04; MIC95 (Salmonella typhimurium): 4 µM; MIC95 (Escherichia coli [23]): 64 µM; MIC95 (Candida albicans [24]): 128 µM; MIC95 (Escherichia coli [25]): 16 µM; MIC95 (Escherichia coli [26]): 4 µM; MIC95 (Candida albicans [27]): 128 µM; MIC95 (Staphylococcus aureus [28]): > 128 µM; MIC95 (Escherichia coli [29]): 4 µM; MBC (Staphylococcus aureus [30]): 32 µM
H-AARRILRWIFR-NH2	16	4	4	4	8	64	4	4	45.2	40.3	8	8	16	8	45.2	16	8	8	8	8	selectivity ratio [21]: 45.2; selectivity ratio [22]: 40.3; MIC95 (Salmonella typhimurium): 4 µM; MIC95 (Escherichia coli [23]): 16 µM; MIC95 (Candida albicans [24]): 8 µM; MIC95 (Escherichia coli [25]): 8 µM; MIC95 (Escherichia coli [26]): 4 µM; MIC95 (Candida albicans [27]): 8 µM; MIC95 (Staphylococcus aureus [28]): 64 µM; MIC95 (Escherichia coli [29]): 4 µM; MBC (Staphylococcus aureus [30]): 8 µM
H-AARIILRYRFR-NH2	64	4	4	4	8	> 128	4	2	64	8	16	8	64	64	64	64	64	4	16	8	selectivity ratio [21]: 64; selectivity ratio [22]: 8; MIC95 (Salmonella typhimurium): 8 µM; MIC95 (Escherichia coli [23]): > 128 µM; MIC95 (Candida albicans [24]): 32 µM; MIC95 (Escherichia coli [25]): 64 µM; MIC95 (Escherichia coli [26]): 8 µM; MIC95 (Candida albicans [27]): 64 µM; MIC95 (Staphylococcus aureus [28]): > 128 µM; MIC95 (Escherichia coli [29]): 4 µM; MBC (Staphylococcus aureus [30]): 16 µM
